Source: ChEMBL document CHEMBL4689842, “EUbOPEN Chemogenomics Library wave 1” (2021)

Test system: HEK-293T
Test: Multiplex assay against HEK293T;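 for Population Tubulin-Different-Phenotype (%): share of the cells with healthy nuclei that show this phenotype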
Format: toxicity, cell-based
Conditions: human
Outline: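 Cells were classed with CellPathfinder machine-learning gating, first as Hoechst high-intensity objects or normal cells, then (normal cells) as healthy, pyknosed or fragmented nuclei, and finally (pyknosed cells) as mitotic or apoptotic. Staining of live cells at seeding used Hoechst33342, BioTracker Green Microtubule Cytoskeleton Dye, MitoTracker Red and Annexin V Alexa Fluor 680, with imaging on a CQ1 microscope at 37°C and 5% CO2 after compound addition. Tubulin, mitochondrial-mass and membrane-permeability phenotypes are per cents of healthy-nucleus cells.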

[1] = 12 h, 1 µM, compound concentration 1 uM, replicate 1
[2] = 12 h, 1 µM, compound concentration 1 uM, replicate 2
[3] = 12 h, 10 µM, compound concentration 10 uM, replicate 1
[4] = 12 h, 10 µM, compound concentration 10 uM, replicate 2
[5] = 24 h, 1 µM, compound concentration 1 uM, replicate 1
[6] = 24 h, 1 µM, compound concentration 1 uM, replicate 2
[7] = 24 h, 10 µM, compound concentration 10 uM, replicate 1
[8] = 24 h, 10 µM, compound concentration 10 uM, replicate 2
[9] = 48 h, 1 µM, compound concentration 1 uM, replicate 1
[10] = 48 h, 1 µM, compound concentration 1 uM, replicate 2
[11] = 48 h, 10 µM, compound concentration 10 uM, replicate 1
[12] = 48 h, 10 µM, compound concentration 10 uM, replicate 2

Cc1cccc(CN2CCN(C(c3ccccc3)c3ccc(Cl)cc3)CC2)c1.Cl.Cl (stereo not given)
Population Apoptotic (%) [1]: 52%
Population Fragmented Nuclei (%) [1]: 13%
Population Healthy Nuclei (%) [1]: 25%
Population Hoechst High Intensity Objects (%) [1]: 19%
Population Membrane Permeable-Phenotype (%) [1]: 0%
Population Mitochondria Different-Phenotype (%) [1]: 73%
Population Mitotic Cells (%) [1]: 47%
Population Normal (%) [1]: 80%
Population Pyknosed Nuclei (%) [1]: 60%
Population Tubulin-Different-Phenotype (%) [1]: 39%
Total Cell Count [1]: 198
Population Apoptotic (%) [2]: 9%
Population Fragmented Nuclei (%) [2]: 6%
Population Healthy Nuclei (%) [2]: 48%
Population Hoechst High Intensity Objects (%) [2]: 3%
Population Membrane Permeable-Phenotype (%) [2]: 10%
Population Mitochondria Different-Phenotype (%) [2]: 25%
Population Mitotic Cells (%) [2]: 90%
Population Normal (%) [2]: 96%
Population Pyknosed Nuclei (%) [2]: 44%
Population Tubulin-Different-Phenotype (%) [2]: 18%
Total Cell Count [2]: 170
Population Apoptotic (%) [3]: 69%
Population Fragmented Nuclei (%) [3]: 10%
Population Healthy Nuclei (%) [3]: 40%
Population Hoechst High Intensity Objects (%) [3]: 16%
Population Membrane Permeable-Phenotype (%) [3]: 3%
Population Mitochondria Different-Phenotype (%) [3]: 96%
Population Mitotic Cells (%) [3]: 30%
Population Normal (%) [3]: 83%
Population Pyknosed Nuclei (%) [3]: 49%
Population Tubulin-Different-Phenotype (%) [3]: 85%
Total Cell Count [3]: 255
Population Apoptotic (%) [4]: 42%
Population Fragmented Nuclei (%) [4]: 8%
Population Healthy Nuclei (%) [4]: 38%
Population Hoechst High Intensity Objects (%) [4]: 3%
Population Membrane Permeable-Phenotype (%) [4]: 6%
Population Mitochondria Different-Phenotype (%) [4]: 73%
Population Mitotic Cells (%) [4]: 57%
Population Normal (%) [4]: 96%
Population Pyknosed Nuclei (%) [4]: 53%
Population Tubulin-Different-Phenotype (%) [4]: 69%
Total Cell Count [4]: 206
Population Apoptotic (%) [5]: 51%
Population Fragmented Nuclei (%) [5]: 11%
Population Healthy Nuclei (%) [5]: 33%
Population Hoechst High Intensity Objects (%) [5]: 17%
Population Membrane Permeable-Phenotype (%) [5]: 1%
Population Mitochondria Different-Phenotype (%) [5]: 73%
Population Mitotic Cells (%) [5]: 48%
Population Normal (%) [5]: 82%
Population Pyknosed Nuclei (%) [5]: 55%
Population Tubulin-Different-Phenotype (%) [5]: 43%
Total Cell Count [5]: 204
Population Apoptotic (%) [6]: 10%
Population Fragmented Nuclei (%) [6]: 6%
Population Healthy Nuclei (%) [6]: 66%
Population Hoechst High Intensity Objects (%) [6]: 4%
Population Membrane Permeable-Phenotype (%) [6]: 7%
Population Mitochondria Different-Phenotype (%) [6]: 26%
Population Mitotic Cells (%) [6]: 89%
Population Normal (%) [6]: 95%
Population Pyknosed Nuclei (%) [6]: 26%
Population Tubulin-Different-Phenotype (%) [6]: 33%
Total Cell Count [6]: 221
Population Apoptotic (%) [7]: 75%
Population Fragmented Nuclei (%) [7]: 11%
Population Healthy Nuclei (%) [7]: 41%
Population Hoechst High Intensity Objects (%) [7]: 15%
Population Membrane Permeable-Phenotype (%) [7]: 0%
Population Mitochondria Different-Phenotype (%) [7]: 96%
Population Mitotic Cells (%) [7]: 24%
Population Normal (%) [7]: 84%
Population Pyknosed Nuclei (%) [7]: 46%
Population Tubulin-Different-Phenotype (%) [7]: 87%
Total Cell Count [7]: 274
Population Apoptotic (%) [8]: 59%
Population Fragmented Nuclei (%) [8]: 6%
Population Healthy Nuclei (%) [8]: 56%
Population Hoechst High Intensity Objects (%) [8]: 3%
Population Membrane Permeable-Phenotype (%) [8]: 6%
Population Mitochondria Different-Phenotype (%) [8]: 87%
Population Mitotic Cells (%) [8]: 40%
Population Normal (%) [8]: 96%
Population Pyknosed Nuclei (%) [8]: 37%
Population Tubulin-Different-Phenotype (%) [8]: 81%
Total Cell Count [8]: 246
Population Apoptotic (%) [9]: 49%
Population Fragmented Nuclei (%) [9]: 18%
Population Healthy Nuclei (%) [9]: 34%
Population Hoechst High Intensity Objects (%) [9]: 17%
Population Membrane Permeable-Phenotype (%) [9]: 2%
Population Mitochondria Different-Phenotype (%) [9]: 47%
Population Mitotic Cells (%) [9]: 50%
Population Normal (%) [9]: 82%
Population Pyknosed Nuclei (%) [9]: 47%
Population Tubulin-Different-Phenotype (%) [9]: 34%
Total Cell Count [9]: 244
Population Apoptotic (%) [10]: 15%
Population Fragmented Nuclei (%) [10]: 10%
Population Healthy Nuclei (%) [10]: 75%
Population Hoechst High Intensity Objects (%) [10]: 4%
Population Membrane Permeable-Phenotype (%) [10]: 5%
Population Mitochondria Different-Phenotype (%) [10]: 7%
Population Mitotic Cells (%) [10]: 84%
Population Normal (%) [10]: 95%
Population Pyknosed Nuclei (%) [10]: 13%
Population Tubulin-Different-Phenotype (%) [10]: 20%
Total Cell Count [10]: 397
Population Apoptotic (%) [11]: 61%
Population Fragmented Nuclei (%) [11]: 13%
Population Healthy Nuclei (%) [11]: 55%
Population Hoechst High Intensity Objects (%) [11]: 12%
Population Membrane Permeable-Phenotype (%) [11]: 2%
Population Mitochondria Different-Phenotype (%) [11]: 89%
Population Mitotic Cells (%) [11]: 38%
Population Normal (%) [11]: 87%
Population Pyknosed Nuclei (%) [11]: 31%
Population Tubulin-Different-Phenotype (%) [11]: 83%
Total Cell Count [11]: 309
Population Apoptotic (%) [12]: 44%
Population Fragmented Nuclei (%) [12]: 7%
Population Healthy Nuclei (%) [12]: 68%
Population Hoechst High Intensity Objects (%) [12]: 4%
Population Membrane Permeable-Phenotype (%) [12]: 4%
Population Mitochondria Different-Phenotype (%) [12]: 67%
Population Mitotic Cells (%) [12]: 55%
Population Normal (%) [12]: 95%
Population Pyknosed Nuclei (%) [12]: 24%
Population Tubulin-Different-Phenotype (%) [12]: 71%
Total Cell Count [12]: 355

CCc1ccc(OCc2ccccc2C(=O)Nc2ccc3nc(C)cc(N)c3c2)cc1.Cl
Population Apoptotic (%) [1]: 84%
Population Fragmented Nuclei (%) [1]: 28%
Population Healthy Nuclei (%) [1]: 7%
Population Hoechst High Intensity Objects (%) [1]: 18%
Population Membrane Permeable-Phenotype (%) [1]: 33%
Population Mitochondria Different-Phenotype (%) [1]: 100%
Population Mitotic Cells (%) [1]: 15%
Population Normal (%) [1]: 81%
Population Pyknosed Nuclei (%) [1]: 64%
Population Tubulin-Different-Phenotype (%) [1]: 66%
Total Cell Count [1]: 156
Population Apoptotic (%) [2]: 73%
Population Fragmented Nuclei (%) [2]: 8%
Population Healthy Nuclei (%) [2]: 12%
Population Hoechst High Intensity Objects (%) [2]: 14%
Population Membrane Permeable-Phenotype (%) [2]: 0%
Population Mitochondria Different-Phenotype (%) [2]: 93%
Population Mitotic Cells (%) [2]: 26%
Population Normal (%) [2]: 85%
Population Pyknosed Nuclei (%) [2]: 79%
Population Tubulin-Different-Phenotype (%) [2]: 73%
Total Cell Count [2]: 146
Population Apoptotic (%) [3]: 50%
Population Fragmented Nuclei (%) [3]: 19%
Population Healthy Nuclei (%) [3]: 0%
Population Hoechst High Intensity Objects (%) [3]: 24%
Population Membrane Permeable-Phenotype (%) [3]: 0%
Population Mitochondria Different-Phenotype (%) [3]: 0%
Population Mitotic Cells (%) [3]: 50%
Population Normal (%) [3]: 75%
Population Pyknosed Nuclei (%) [3]: 80%
Population Tubulin-Different-Phenotype (%) [3]: 0%
Total Cell Count [3]: 144
Population Apoptotic (%) [4]: 62%
Population Fragmented Nuclei (%) [4]: 18%
Population Healthy Nuclei (%) [4]: 30%
Population Hoechst High Intensity Objects (%) [4]: 35%
Population Membrane Permeable-Phenotype (%) [4]: 11%
Population Mitochondria Different-Phenotype (%) [4]: 8%
Population Mitotic Cells (%) [4]: 37%
Population Normal (%) [4]: 64%
Population Pyknosed Nuclei (%) [4]: 51%
Population Tubulin-Different-Phenotype (%) [4]: 41%
Total Cell Count [4]: 175
Population Apoptotic (%) [5]: 85%
Population Fragmented Nuclei (%) [5]: 18%
Population Hoechst High Intensity Objects (%) [5]: 19%
Population Mitochondria Different-Phenotype (%) [5]: 90%
Population Mitotic Cells (%) [5]: 14%
Population Normal (%) [5]: 80%
Population Pyknosed Nuclei (%) [5]: 72%
Population Tubulin-Different-Phenotype (%) [5]: 81%
Total Cell Count [5]: 152
Population Apoptotic (%) [6]: 80%
Population Fragmented Nuclei (%) [6]: 10%
Population Healthy Nuclei (%) [6]: 9%
Population Hoechst High Intensity Objects (%) [6]: 15%
Population Membrane Permeable-Phenotype (%) [6]: 0%
Population Mitochondria Different-Phenotype (%) [6]: 100%
Population Mitotic Cells (%) [6]: 20%
Population Normal (%) [6]: 84%
Population Pyknosed Nuclei (%) [6]: 79%
Population Tubulin-Different-Phenotype (%) [6]: 100%
Total Cell Count [6]: 141
Population Apoptotic (%) [7]: 44%
Population Fragmented Nuclei (%) [7]: 20%
Population Healthy Nuclei (%) [7]: 0%
Population Hoechst High Intensity Objects (%) [7]: 22%
Population Membrane Permeable-Phenotype (%) [7]: 0%
Population Mitochondria Different-Phenotype (%) [7]: 100%
Population Mitotic Cells (%) [7]: 55%
Population Normal (%) [7]: 77%
Population Pyknosed Nuclei (%) [7]: 79%
Total Cell Count [7]: 135
Population Apoptotic (%) [8]: 42%
Population Fragmented Nuclei (%) [8]: 28%
Population Healthy Nuclei (%) [8]: 21%
Population Hoechst High Intensity Objects (%) [8]: 26%
Population Membrane Permeable-Phenotype (%) [8]: 18%
Population Mitochondria Different-Phenotype (%) [8]: 18%
Population Mitotic Cells (%) [8]: 57%
Population Normal (%) [8]: 73%
Population Pyknosed Nuclei (%) [8]: 50%
Population Tubulin-Different-Phenotype (%) [8]: 100%
Total Cell Count [8]: 103
Population Apoptotic (%) [9]: 85%
Population Fragmented Nuclei (%) [9]: 26%
Population Healthy Nuclei (%) [9]: 2%
Population Hoechst High Intensity Objects (%) [9]: 22%
Population Mitochondria Different-Phenotype (%) [9]: 66%
Population Mitotic Cells (%) [9]: 14%
Population Normal (%) [9]: 77%
Population Pyknosed Nuclei (%) [9]: 70%
Population Tubulin-Different-Phenotype (%) [9]: 66%
Total Cell Count [9]: 155
Population Apoptotic (%) [10]: 92%
Population Fragmented Nuclei (%) [10]: 14%
Population Healthy Nuclei (%) [10]: 11%
Population Hoechst High Intensity Objects (%) [10]: 11%
Population Membrane Permeable-Phenotype (%) [10]: 0%
Population Mitochondria Different-Phenotype (%) [10]: 84%
Population Mitotic Cells (%) [10]: 7%
Population Normal (%) [10]: 88%
Population Pyknosed Nuclei (%) [10]: 73%
Population Tubulin-Different-Phenotype (%) [10]: 84%
Total Cell Count [10]: 124
Population Apoptotic (%) [11]: 49%
Population Fragmented Nuclei (%) [11]: 20%
Population Healthy Nuclei (%) [11]: 0%
Population Hoechst High Intensity Objects (%) [11]: 22%
Population Membrane Permeable-Phenotype (%) [11]: 0%
Population Mitochondria Different-Phenotype (%) [11]: 0%
Population Mitotic Cells (%) [11]: 50%
Population Normal (%) [11]: 77%
Population Pyknosed Nuclei (%) [11]: 79%
Population Tubulin-Different-Phenotype (%) [11]: 0%
Total Cell Count [11]: 132
Population Apoptotic (%) [12]: 33%
Population Fragmented Nuclei (%) [12]: 31%
Population Healthy Nuclei (%) [12]: 50%
Population Hoechst High Intensity Objects (%) [12]: 40%
Population Membrane Permeable-Phenotype (%) [12]: 13%
Population Mitochondria Different-Phenotype (%) [12]: 28%
Population Mitotic Cells (%) [12]: 66%
Population Normal (%) [12]: 59%
Population Pyknosed Nuclei (%) [12]: 17%
Population Tubulin-Different-Phenotype (%) [12]: 64%
Total Cell Count [12]: 176
